From ChEMBL document CHEMBL5724801, “EUbOPEN Chemogenomics Library - Multiplex” (2024)
“And” between values parts separate entries of the source, which are not always exact repeats. Equal values may be shown once.

Tested on: Fibroblast
Test: Multiplex assay against human fibroblast
Format: toxicity, cell-based
Method in brief: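 Live cells were stained at seeding with Hoechst33342, BioTracker Green Microtubule Cytoskeleton Dye, MitoTracker Red and Annexin V Alexa Fluor 680, then imaged on a CQ1 microscope at 37°C and 5% CO2 after compound addition. CellPathfinder machine-learning gating split cells into Hoechst high-intensity objects or normal cells. Normal cells were split into healthy, pyknosed or fragmented nuclei, and pyknosed cells into mitotic or apoptotic. Tubulin, mitochondrial-mass and membrane-permeability phenotypes are per cents of healthy-nucleus cells.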

[1] = 12 h, 1 µM, compound concentration 1 uM
[2] = 12 h, 10 µM, compound concentration 10 uM
[3] = 24 h, 1 µM, compound concentration 1 uM
[4] = 24 h, 10 µM, compound concentration 10 uM
[5] = 48 h, 1 µM, compound concentration 1 uM
[6] = 48 h, 10 µM, compound concentration 10 uM

In the case of `CC/C(=C(\c1ccc(O)cc1)c1ccc(OCCN(C)C)cc1)c1ccccc1` [AFIMOXIFENE], the “Population Apoptotic (%)” value [1] is reported as 6.78% and 3.57%, the “Population Fragmented Nuclei (%)” value [1] is reported as 14.83% and 6.12% and the “Population Healthy Nuclei (%)” value [1] is reported as 56.94% and 79.59%. The “Population Hoechst High Intensity Objects (%)” value [1] was 0%, the “Population Membrane Permeable-Phenotype (%)” value [1] was 2.52% and 2.56% and the “Population Mitochondria Different-Phenotype (%)” value [1] was 7.56% and 8.97%. For the same compound, the “Population Mitotic Cells (%)” value [1] was 93.22% and 96.43%, the “Population Normal (%)” value [1] was 100% and the “Population Pyknosed Nuclei (%)” value [1] was 28.23% and 14.29%. For the same compound, the “Population Tubulin-Different-Phenotype (%)” value [1] was 14.29% and 22.44%, the “Total Cell Count” value [1] was 209 and 196 and the “Population Fragmented Nuclei (%)” value [2] was 14.55% and 7.74%. For the same compound, the “Population Healthy Nuclei (%)” value [2] was 54.55% and 72.76%, the “Population Hoechst High Intensity Objects (%)” value [2] was 0% and the “Population Membrane Permeable-Phenotype (%)” value [2] was 3.33% and 2.55%. For the same compound, the “Population Mitochondria Different-Phenotype (%)” value [2] was 25.56% and 23.83%, the “Population Mitotic Cells (%)” value [2] was 94.12% and 80.95% and the “Population Normal (%)” value [2] was 100%. The “Population Pyknosed Nuclei (%)” value [2] was 30.91% and 19.5%, the “Population Tubulin-Different-Phenotype (%)” value [2] was 54.44% and 66.38% and the “Total Cell Count” value [2] was 165 and 323. The “Population Apoptotic (%)” value [3] was 8.77% and 18.75%, the “Population Fragmented Nuclei (%)” value [3] was 10.78% and 8.21% and the “Population Healthy Nuclei (%)” value [3] was 64.66% and 83.59%. The “Population Hoechst High Intensity Objects (%)” value [3] was 0%, the “Population Membrane Permeable-Phenotype (%)” value [3] was 4% and 2.45% and the “Population Mitochondria Different-Phenotype (%)” value [3] was 6.67% and 9.82%. For the same compound, the “Population Mitotic Cells (%)” value [3] was 91.23% and 81.25%, the “Population Normal (%)” value [3] was 100% and the “Population Pyknosed Nuclei (%)” value [3] was 24.57% and 8.21%. The “Population Tubulin-Different-Phenotype (%)” value [3] was 18% and 23.31%, the “Total Cell Count” value [3] was 232 and 195 and the “Population Apoptotic (%)” value [4] was 17.65% and 48.31%. For the same compound, the “Population Fragmented Nuclei (%)” value [4] was 12.57%, the “Population Healthy Nuclei (%)” value [4] was 50.27% and 67.6% and the “Population Hoechst High Intensity Objects (%)” value [4] was 0%. For the same compound, the “Population Membrane Permeable-Phenotype (%)” value [4] was 3.26% and 2.76%, the “Population Mitochondria Different-Phenotype (%)” value [4] was 29.35% and 27.19% and the “Population Mitotic Cells (%)” value [4] was 82.35% and 51.69%. The “Population Normal (%)” value [4] was 100%, the “Population Pyknosed Nuclei (%)” value [4] was 37.16% and 27.73% and the “Population Tubulin-Different-Phenotype (%)” value [4] was 70.65% and 79.72%. For the same compound, the “Total Cell Count” value [4] was 183 and 321, the “Population Fragmented Nuclei (%)” value [5] was 9.52% and 11.27% and the “Population Healthy Nuclei (%)” value [5] was 83.67% and 81.69%. The “Population Hoechst High Intensity Objects (%)” value [5] was 0%, the “Population Membrane Permeable-Phenotype (%)” value [5] was 1.22% and 2.3% and the “Population Mitochondria Different-Phenotype (%)” value [5] was 9.35% and 5.17%. For the same compound, the “Population Mitotic Cells (%)” value [5] was 95% and 73.33%, the “Population Normal (%)” value [5] was 100% and the “Population Pyknosed Nuclei (%)” value [5] was 6.8% and 7.04%. For the same compound, the “Population Tubulin-Different-Phenotype (%)” value [5] was 8.94% and 25.86%, the “Total Cell Count” value [5] was 294 and 213 and the “Population Apoptotic (%)” value [6] was 28.57% and 43.14%. For the same compound, the “Population Healthy Nuclei (%)” value [6] was 71.37% and 80.49%, the “Population Hoechst High Intensity Objects (%)” value [6] was 0% and the “Population Membrane Permeable-Phenotype (%)” value [6] was 4.71%. The “Population Mitochondria Different-Phenotype (%)” value [6] was 13.37% and 7.41%, the “Population Mitotic Cells (%)” value [6] was 71.43% and 56.86% and the “Population Normal (%)” value [6] was 100%. The “Population Pyknosed Nuclei (%)” value [6] was 8.71% and 13.82%, the “Population Tubulin-Different-Phenotype (%)” value [6] was 49.42% and 76.77% and the “Total Cell Count” value [6] was 241 and 369.
In the case of `O=c1cccc2n1C[C@@H]1CNC[C@H]2C1` [CYTISINICLINE], the “Population Apoptotic (%)” value [1] is reported as 5.66% and 13.33%, the “Population Fragmented Nuclei (%)” value [1] is reported as 10.05% and 5.19% and the “Population Healthy Nuclei (%)” value [1] is reported as 61.9% and 75.32%. For the same compound, the “Population Hoechst High Intensity Objects (%)” value [1] was 0%, the “Population Membrane Permeable-Phenotype (%)” value [1] was 4.27% and 5.17% and the “Population Mitochondria Different-Phenotype (%)” value [1] was 5.98% and 6.9%. For the same compound, the “Population Mitotic Cells (%)” value [1] was 94.34% and 86.67%, the “Population Normal (%)” value [1] was 100% and the “Population Pyknosed Nuclei (%)” value [1] was 28.04% and 19.48%. The “Population Tubulin-Different-Phenotype (%)” value [1] was 11.11% and 12.93%, the “Total Cell Count” value [1] was 189 and 154 and the “Population Apoptotic (%)” value [2] was 15.38% and 16.67%. For the same compound, the “Population Fragmented Nuclei (%)” value [2] was 13.5% and 4.41%, the “Population Healthy Nuclei (%)” value [2] was 62.58% and 80.88% and the “Population Hoechst High Intensity Objects (%)” value [2] was 0%. The “Population Membrane Permeable-Phenotype (%)” value [2] was 11.76% and 2.42%, the “Population Mitochondria Different-Phenotype (%)” value [2] was 9.8% and 7.27% and the “Population Mitotic Cells (%)” value [2] was 84.62% and 83.33%. The “Population Normal (%)” value [2] was 100%, the “Population Pyknosed Nuclei (%)” value [2] was 23.93% and 14.71% and the “Population Tubulin-Different-Phenotype (%)” value [2] was 20.59% and 20.61%. For the same compound, the “Total Cell Count” value [2] was 163 and 204, the “Population Apoptotic (%)” value [3] was 10.81% and 26.67% and the “Population Fragmented Nuclei (%)” value [3] was 10.86% and 6.41%. For the same compound, the “Population Healthy Nuclei (%)” value [3] was 72.4% and 83.97%, the “Population Hoechst High Intensity Objects (%)” value [3] was 0% and the “Population Membrane Permeable-Phenotype (%)” value [3] was 3.12% and 3.05%. The “Population Mitochondria Different-Phenotype (%)” value [3] was 4.38% and 3.82%, the “Population Mitotic Cells (%)” value [3] was 89.19% and 73.33% and the “Population Normal (%)” value [3] was 100%. The “Population Pyknosed Nuclei (%)” value [3] was 16.74% and 9.62%, the “Population Tubulin-Different-Phenotype (%)” value [3] was 13.12% and 12.21% and the “Total Cell Count” value [3] was 221 and 156. For the same compound, the “Population Apoptotic (%)” value [4] was 8% and 22.22%, the “Population Fragmented Nuclei (%)” value [4] was 9.26% and 6.16% and the “Population Healthy Nuclei (%)” value [4] was 75.31% and 85.31%. For the same compound, the “Population Hoechst High Intensity Objects (%)” value [4] was 0%, the “Population Membrane Permeable-Phenotype (%)” value [4] was 6.56% and 4.44% and the “Population Mitochondria Different-Phenotype (%)” value [4] was 5.74% and 5%. For the same compound, the “Population Mitotic Cells (%)” value [4] was 92% and 77.78%, the “Population Normal (%)” value [4] was 100% and the “Population Pyknosed Nuclei (%)” value [4] was 15.43% and 8.53%. For the same compound, the “Population Tubulin-Different-Phenotype (%)” value [4] was 20.49% and 23.33%, the “Total Cell Count” value [4] was 162 and 211 and the “Population Apoptotic (%)” value [5] was 26.67% and 22.22%. The “Population Fragmented Nuclei (%)” value [5] was 7.5% and 5.23%, the “Population Healthy Nuclei (%)” value [5] was 86.25% and 83.01% and the “Population Hoechst High Intensity Objects (%)” value [5] was 0%. For the same compound, the “Population Membrane Permeable-Phenotype (%)” value [5] was 0.48% and 1.57%, the “Population Mitotic Cells (%)” value [5] was 73.33% and 77.78% and the “Population Normal (%)” value [5] was 100%. For the same compound, the “Population Pyknosed Nuclei (%)” value [5] was 6.25% and 11.76%, the “Population Tubulin-Different-Phenotype (%)” value [5] was 3.38% and 7.09% and the “Total Cell Count” value [5] was 240 and 153. For the same compound, the “Population Apoptotic (%)” value [6] was 62.5% and 28.57%, the “Population Fragmented Nuclei (%)” value [6] was 8.67% and 8.44% and the “Population Healthy Nuclei (%)” value [6] was 87.24% and 85.65%. The “Population Hoechst High Intensity Objects (%)” value [6] was 0%, the “Population Membrane Permeable-Phenotype (%)” value [6] was 0% and 2.46% and the “Population Mitotic Cells (%)” value [6] was 37.5% and 71.43%. For the same compound, the “Population Normal (%)” value [6] was 100%, the “Population Pyknosed Nuclei (%)” value [6] was 4.08% and 5.91% and the “Population Tubulin-Different-Phenotype (%)” value [6] was 8.19% and 18.72%. The “Total Cell Count” value [6] was 196 and 237.
